EBNA-1 inh – EBNA-1 DNA-binding inhibitors, primary screen, biochemical, fluorescence polarization. inhibition, % at 14.8 µM. 0.34% of 300,000 active. AID 1950, 2009; in the data active = inhibition above about 28%
NS3 helicase inh – inhibitors of HCV NS3 helicase, primary screen, biochemical, Cy5 molecular beacon fluorescence; Hepatitis C virus NS3 helicase; NS3 helicase DNA unwinding; inhibition, % at 10.9 µM; 0.56% of 290,000 active; AID 1800, 2009;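 active = inhibition above the mean of all tested compounds plus 3 SD, set per campaign, cut at about 35% in these data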;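 note: 0% = DMSO wells and 100% = thioflavine S control wells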
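test system = hepatitis C virus NS3 helicase domain fragment enzyme | reagent = annealed dual-labelled DNA beacon duplex, ATP-started | times = 1 h at 25 °C | detection = Cy5 fluorescence, 0 and 60 min reads | read-out basis = percent inhibition from t60/t0 fluorescence ratio | control set = DMSO and thioflavine S | replication = one well per compound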
NR3A LBD binder – binders of NR3A ligand-binding domain, primary screen, biophysical, differential scanning fluorimetry, uHTS. Glutamate receptor ionotropic, NMDA 3A (GRIN3A) ligand-binding domain. NR3A LBD differential scanning fluorimetry, Tm shift; 0% = protein alone, 100% = glycine-bound protein. Tm shift relative to glycine control, % at 25 µM. 2.5% of 340,000 active. AID 1259313, 2017;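 active = melting temperature shift of at least 10% of the positive control shift, at one fixed dose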
FID counter – compounds displacing fluorescent DNA intercalator, primary screen, artefact control for HCV NS3 helicase inhibitor project, biochemical, FID fluorescence | DNA fluorescent intercalator displacement | inhibition, % at 7.9 µM | 0.17% of 290,000 active | AID 1845, 2009; in the data active = inhibition above about 37%;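 note: 0% = vehicle and 100% = reference compound; higher means more ethidium bromide displaced from hairpin DNA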
FGF22 binding – binders of human FGF22 protein, primary screen, FGF22 synaptogenesis inhibitor project, biophysical, thermal shift, single point; activity (Tm shift, normalised), % at 9.99 µM; recombinant FGF22 thermal shift, SYPRO orange fluorescence; percent of sucrose octasulfate shift, DMSO zero; Fibroblast growth factor 22 (Homo sapiens), Q9HCT0; 1.5% of 340,000 active; AID 651658, 2012;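 active = mean Tm shift, scaled 0 neutral to 100 positive control, at about 1.3% or above, every replicate too, limit read from the data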
Target sequence (Q9HCT0 whole entry, looked up): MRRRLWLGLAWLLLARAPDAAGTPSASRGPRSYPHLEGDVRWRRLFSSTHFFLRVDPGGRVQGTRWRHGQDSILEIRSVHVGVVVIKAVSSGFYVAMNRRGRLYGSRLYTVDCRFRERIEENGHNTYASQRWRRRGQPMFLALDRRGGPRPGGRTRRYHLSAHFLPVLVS
ZTA counter – blocks Epstein-Barr virus ZTA, an EBNA-1 counter-screen | P03206 | ZTA-DNA binding, fluorescence polarization | inhibition, % at 11 µM | 0.15% of 320,000 active; in the data active = inhibition above about 33%
Target sequence (P03206 whole entry, looked up): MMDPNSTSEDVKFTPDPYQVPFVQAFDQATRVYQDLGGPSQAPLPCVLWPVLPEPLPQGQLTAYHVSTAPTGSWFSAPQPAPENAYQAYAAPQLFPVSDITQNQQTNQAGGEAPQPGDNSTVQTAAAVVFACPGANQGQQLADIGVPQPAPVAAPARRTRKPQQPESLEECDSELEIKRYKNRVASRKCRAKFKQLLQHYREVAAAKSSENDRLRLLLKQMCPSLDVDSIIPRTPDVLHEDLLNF
Numbers without * were called inactive; x = not tested or not shown. The list is not random: actives were taken first. Their share in the collection is about 3.6%.

SMILES | EBNA-1 inh | NS3 helicase inh | NR3A LBD binder | FID counter | FGF22 binding | ZTA counter
COc1cccc(NC(=O)N(C)C[C@@H]2Oc3cc(/C=C/c4ccccc4)ccc3S(=O)(=O)N([C@@H](C)CO)C[C@H]2C)c1 | x | x | x | x | 0 | x
Cc1ccc(S(=O)(=O)Nc2ccc3c(c2)C(=O)N([C@H](C)CO)C[C@@H](C)[C@@H](CN(C)S(=O)(=O)c2ccc(Cl)cc2)OCCCC[C@@H](C)O3)cc1 | x | x | x | x | 25* | x
Cc1ccccc1N=C1SC(CC(=O)Nc2ccc3ccccc3c2)C(=O)N1Cc1ccccn1 (configuration not stated) | -7 | -17 | 22* | -17 | x | 17
Cc1ccc(-c2c(C(=O)N/N=C/c3ccoc3)nnn2-c2nonc2N)cc1 | -8 | -5 | -9 | -13 | 0 | -6
COCC(=O)Nc1ccc2c(c1)OC[C@@H](C)N(Cc1ccccc1F)C[C@@H](C)[C@H](OC)CN(C)C2=O | x | x | x | x | 0 | x
O=C(Nc1cc(-c2ccccc2)[nH]n1)c1ccccc1F | -7 | -3 | 24* | -7 | 0 | -13
C=CCN1CCOc2ccc(C)cc2S1(=O)=O | x | x | 10* | x | 0 | x
Cc1ccc(SC(C)C(=O)N2CCCC2)cc1 (configuration not stated) | 2 | 0 | 12* | -9 | x | -7
C/C(=N\Nc1cc(C)nc(-c2ccccc2O)n1)c1ccccc1O | 4 | -4 | 26* | 1 | 1 | -4
CCOC(=O)/C(C#N)=C1/C=C(C)NC(c2ccccc2O)=N1 | -6 | 7 | 14* | -6 | x | -8
CC(=O)c1c(C(C)=O)c(C)n(-c2nc(-c3cccs3)c(C)s2)c1C | 2 | 5 | 12* | -7 | x | 0
OCCNCCSc1ccc(Cl)cc1 | -10 | -4 | 0 | 10 | 43* | -4
O=c1oc([C@@H](O)c2ccccc2)cc2ccccc12 | x | x | 10* | x | 0 | x
Cc1ccc(/C=C2/SC(=S)N(CCCC(=O)Nc3cc([N+](=O)[O-])ccc3O)C2=O)cc1 | 1 | -7 | 1 | -2 | 0 | -5
Cc1ccc(C)c(NC(=S)NCCc2c[nH]c3ccccc23)c1 | -1 | 13 | 3 | -12 | 0 | -3
CC(=O)Nc1nc2cc(C(N)=O)ccc2s1 | x | x | -1 | x | -1 | 1
CC(=O)Nc1ccc(/C=C/c2ccc3cccc([N+](=O)[O-])c3n2)cc1 | 1 | -4 | 26* | 0 | 0 | 1
Cc1ccc(S(=O)(=O)N(C)C[C@@H]2Oc3ccc(NC(=O)c4ccncc4)cc3CC(=O)N([C@@H](C)CO)C[C@@H]2C)cc1 | x | x | x | x | 0 | x
C[C@H](NC(=O)C[C@@H]1C[C@H]2c3cc(NS(=O)(=O)c4ccc(F)cc4)ccc3O[C@H]2[C@H](CO)O1)c1ccccc1 | x | x | x | x | 0 | x
CCCNC(=O)N1CC2(CCN(C(=O)c3ccncc3)CC2)c2c([nH]c3cc(OC)ccc23)[C@H]1CO | x | x | x | x | 0 | x
COc1cc(C(=O)Nc2ccc(-c3nnc(-c4ccco4)o3)cc2)cc(OC)c1OC | 13 | 4 | 30* | -6 | x | 15
CCN(c1ccccc1)S(=O)(=O)c1ccc(Cl)c(NC(=O)COC(=O)c2ccc(O)cc2)c1 | 13 | -5 | 16* | -11 | x | -8
COc1ccc(-c2cc(C(=O)Nc3ccccc3N3CCOCC3)c3ccccc3n2)cc1OC | 0 | -4 | -2 | -12 | 2.3* | -5
C[C@@H]1CCCCO[C@H](CN(C)S(=O)(=O)c2cccs2)[C@@H](C)CN([C@@H](C)CO)C(=O)c2cc(NS(=O)(=O)c3cn(C)cn3)ccc2O1 | x | x | x | x | 0 | x
COc1ccc(NC(=O)N(C)C[C@@H]2Oc3c(NS(=O)(=O)c4cn(C)cn4)cccc3C(=O)N([C@@H](C)CO)C[C@H]2C)cc1 | x | x | x | x | 0 | x
SMILES | EBNA-1 inh | NS3 helicase inh | NR3A LBD binder | FID counter | FGF22 binding | ZTA counter
COc1cc(/C=N/NC(=O)c2cccc([N+](=O)[O-])c2)ccc1OC(=O)c1ccco1 | -2 | -2 | 7 | -1 | 43* | -2
CCc1cc(-c2[nH]ncc2-c2ccc3c(c2)OCO3)c(O)cc1O | -4 | -20 | 24* | -6 | x | 19
COc1ccccc1CNC(=O)C[C@H]1CC[C@@H](NC(=O)CC2CC2)[C@@H](CO)O1 | x | x | x | x | -1 | x
Cc1cccc(NC(=O)C2=C(O)c3ccccc3N(C)S2(=O)=O)c1 | 5 | 1 | -3 | 9 | x | 6
COc1ccc(OCC(=O)N/N=C(\C)c2ccc(OC)cc2)cc1 | -8 | 2 | -2 | -9 | 0 | 1
CCOC(=O)/C(C#N)=C\c1ccc(O)c(OC)c1 | -4 | 4 | -1 | -4 | x | -6
C[C@@H]1CN([C@H](C)CO)C(=O)c2cc(C3=CCCCC3)cnc2O[C@H]1CN(C)Cc1ccncc1 | x | x | x | x | 0 | x
Cc1ccc(Nc2ccc(C(=O)NCCc3ccccc3)cn2)cc1 | 9 | -5 | 24* | -12 | 0 | -9
C=CC(C)(C)c1c2occc2c(O)c2ccc(=O)oc12 | x | x | -4 | x | 0 | x
CCCN1[C@H](C(=O)N(C)C)[C@@H](CO)[C@@H]2Cn3c(ccc(-c4ccc(OC)cc4)c3=O)[C@@H]21 | x | x | x | x | 0 | x
C[C@H]1CCCCO[C@@H](CN(C)C(=O)c2ccccc2)[C@@H](C)CN([C@@H](C)CO)C(=O)c2cc(NS(=O)(=O)c3ccc(Cl)cc3)ccc2O1 | x | x | x | x | 0 | x
C[C@@H]1CCCCO[C@H](CN(C)C(=O)Nc2cccc3ccccc23)[C@H](C)CN([C@@H](C)CO)C(=O)c2cc(N(C)C)ccc2O1 | x | x | x | x | -1 | x
COc1ccc(/C=C/C(=O)NCC(=O)N/N=C(/C)c2ccco2)cc1 | 0 | 16 | 14* | -9 | 0 | 2
COCCNC(=O)C(=O)N/N=C(\C)CC(=O)Nc1cccnc1 | -10 | 2 | 0 | 13 | 44* | 3
O=C(CN(c1cccc(Br)c1)S(=O)(=O)c1ccccc1)N/N=C/c1cc([N+](=O)[O-])ccc1O | 2 | x | 14* | x | 0 | -14
CCC(=O)N1C[C@@H](C)[C@H](OC)CN(C)C(=O)c2cc(NC(=O)c3ccc(F)cc3)ccc2OC[C@H]1C | x | x | x | x | -1 | x
Cc1ccc(NC(=O)Nc2cccc3ccccc23)cc1 | -3 | 3 | -11 | 4 | 0 | -4
COc1ccc2c3c(n(C)c2c1)[C@@H](CO)N(C)CC31CCN(C(=O)Nc2c(C)noc2C)CC1 | x | x | x | x | 0 | x
O=C(O)CCC(=O)Nc1ccc(C(=O)OCC(=O)c2ccc(Cl)cc2Cl)cc1 | -4 | 14 | -3 | -33 | 43* | 7
C/C=C/c1cnc2c(c1)C(=O)N([C@H](C)CO)C[C@@H](C)[C@H](CN(C)Cc1ccccc1)O2 | x | x | x | x | 0 | x
COc1ccccc1NC(=O)c1ccc(C(=O)Nc2ccccc2OC)nc1 | 9 | 2 | 0 | 0 | 0 | -5
